ChEMBL document CHEMBL3392971, “Design and synthesis of protein kinase C epsilon selective diacylglycerol lactones (DAG-lactones)” (Eur J Med Chem, 2015)

Assays:
[1] = molecular target: T1, Protein kinase C alpha type (Homo sapiens, UniProt P17252); assay: Displacement of [20-3H] phorbol 12, 13-dibutylate from recombinant PKCalpha (unknown origin) in presence of nuclear membrane mimetic lipid mixture; assay type: cell membranes
[2] = molecular target: T2, Protein kinase C epsilon type (Homo sapiens, UniProt Q02156); assay: Displacement of [20-3H] phorbol 12, 13-dibutylate from recombinant PKCepsilon (unknown origin) in presence of nuclear membrane mimetic lipid mixture; assay type: cell membranes
T2 sequence (Q02156 whole entry): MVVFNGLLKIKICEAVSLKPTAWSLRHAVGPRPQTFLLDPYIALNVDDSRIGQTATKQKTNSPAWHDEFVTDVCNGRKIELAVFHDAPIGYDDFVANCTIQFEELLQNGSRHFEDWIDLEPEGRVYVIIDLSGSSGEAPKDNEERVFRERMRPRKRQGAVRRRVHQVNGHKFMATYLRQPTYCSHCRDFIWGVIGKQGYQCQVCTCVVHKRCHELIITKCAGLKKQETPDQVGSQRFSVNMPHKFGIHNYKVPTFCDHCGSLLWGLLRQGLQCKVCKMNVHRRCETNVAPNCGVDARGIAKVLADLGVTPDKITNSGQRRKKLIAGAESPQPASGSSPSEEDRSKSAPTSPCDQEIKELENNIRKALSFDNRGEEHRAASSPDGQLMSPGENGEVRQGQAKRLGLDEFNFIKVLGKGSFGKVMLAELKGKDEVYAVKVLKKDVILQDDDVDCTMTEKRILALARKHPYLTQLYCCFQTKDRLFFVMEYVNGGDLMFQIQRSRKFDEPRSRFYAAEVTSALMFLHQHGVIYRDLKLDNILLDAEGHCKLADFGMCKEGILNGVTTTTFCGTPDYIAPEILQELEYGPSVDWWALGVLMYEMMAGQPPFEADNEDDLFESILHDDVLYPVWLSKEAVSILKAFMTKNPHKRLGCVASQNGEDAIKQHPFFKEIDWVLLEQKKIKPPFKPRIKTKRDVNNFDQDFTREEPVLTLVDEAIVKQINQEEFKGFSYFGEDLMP

Homo sapiens [3] = species: Homo sapiens; assay: Selectivity index, ratio of Ki for recombinant PKCalpha (unknown origin) in presence of nuclear membrane mimetic lipid mixture to Ki for recombinant PKCepsilon (unknown origin) in presence of nuclear membrane mimetic lipid mixture; assay type: cell membranes
Outline: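 Ki values for recombinant PKC-alpha and PKC-epsilon were each measured by competition with [20-3H]PDBu in the nuclear-membrane-mimetic lipid mix (POPC/POPE/POPS/POPI/cholesterol 61:21:4:7:6). The ratio is PKC-alpha Ki divided by PKC-epsilon Ki.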

[4] = molecular target: T1, Protein kinase C alpha type; assay: Displacement of [20-3H] phorbol 12, 13-dibutylate from recombinant PKCalpha (unknown origin) in presence of 100 ug/ml 100% phosphatidylserine
[5] = molecular target: T2, Protein kinase C epsilon type; assay: Displacement of [20-3H] phorbol 12, 13-dibutylate from recombinant PKCepsilon (unknown origin) in presence of 100 ug/ml 100% phosphatidylserine
Homo sapiens [6] = species: Homo sapiens; assay: Selectivity index, ratio of Ki for recombinant PKCalpha (unknown origin) in presence of 100 ug/ml 100% phosphatidylserine to Ki for recombinant PKCepsilon (unknown origin) in presence of 100 ug/ml 100% phosphatidylserine
[7] = Lipophilicity, log P of the compound; assay type: physicochemical; details: octanol/water

Row | Ki [1] | Ki [2] | Ratio Ki (Homo sapiens [3]) | Ki [4] | Ki [5] | Ratio Ki (Homo sapiens [6]) | logP ([7]; read-out: logP) | logP [7] | SMILES
1 | 0.0608 µM | 0.0128 µM | 4.8 | 0.00831 µM | 0.00524 µM | 1.6 | 7.82 | – | CCCCCCC#CC#CCCCCCCCC(=O)OCC1(CO)C/C(=C\CC(C)C)C(=O)O1 (configuration not stated)
2 | 0.0262 µM | 0.0195 µM | 1.3 | 0.00705 µM | 0.0122 µM | 0.6 | 8.29 | – | CCCCCC=CCC=CCCCCCCCC(=O)OCC1(CO)C/C(=C/CC(C)C)C(=O)O1 (configuration not stated)
3 | 0.073 µM | 0.0588 µM | 1.2 | 0.0331 µM | 0.0152 µM | 2.2 | – | 9.15 | CCCCCC1CC1CC1CC1CCCCCCC/C=C1/CC(CO)(COC(=O)C(C)(C)C)OC1=O (configuration not stated)
4 | 0.116 µM | 0.0169 µM | 6.9 | 0.0132 µM | 0.00746 µM | 1.8 | 5.69 | – | CCCCCC1OC1CC1OC1CCCCCCCC(=O)OCC1(CO)C/C(=C\CC(C)C)C(=O)O1 (configuration not stated)
5 | 0.0257 µM | 0.0052 µM | 4.9 | 0.00826 µM | 0.0041 µM | 2 | 8.25 | – | CCCCC/C=C\C/C=C\CCCCCCC/C=C1\CC(CO)(COC(=O)C(C)(C)C)OC1=O (configuration not stated)
6 | 0.0311 µM | 0.0096 µM | 3.2 | 0.0072 µM | 0.00506 µM | 1.4 | 8.25 | – | CCCCC/C=C\C/C=C\CCCCCCC/C=C1/CC(CO)(COC(=O)C(C)(C)C)OC1=O (configuration not stated)
7 | 0.057 µM | 0.0156 µM | 3.6 | 0.00474 µM | 0.00237 µM | 2 | 5.06 | – | CC(C)C/C=C1/CC(CO)(COC(=O)CC(CC(C)C)CC(C)C)OC1=O (configuration not stated)
8 | 0.0387 µM | 0.0346 µM | 1.1 | 0.0126 µM | 0.00712 µM | 1.8 | 8.01 | – | CCCCCCCCC#CCCCCCCCC(=O)OCC1(CO)C/C(=C/CC(C)C)C(=O)O1 (configuration not stated)
9 | 0.103 µM | 0.063 µM | 1.6 | 0.0165 µM | 0.0163 µM | 1 | 5.69 | – | CCCCCC1OC1CC1OC1CCCCCCCC(=O)OCC1(CO)C/C(=C/CC(C)C)C(=O)O1 (configuration not stated)
10 | 0.11 µM | 0.041 µM | 2.7 | 0.0267 µM | 0.0083 µM | 3.2 | – | 9.15 | CCCCCC1CC1CC1CC1CCCCCCC/C=C1\CC(CO)(COC(=O)C(C)(C)C)OC1=O (configuration not stated)
11 | 0.044 µM | 0.0307 µM | 1.4 | 0.0154 µM | 0.0098 µM | 1.6 | – | 9.19 | CCCCCC1CC1CC1CC1CCCCCCCC(=O)OCC1(CO)C/C(=C/CC(C)C)C(=O)O1 (configuration not stated)
12 | 0.099 µM | 0.047 µM | 2.1 | 0.0308 µM | 0.0114 µM | 2.7 | 8.72 | – | CCCCCCCCCCCCCCCCCC(=O)OCC1(CO)C/C(=C\CC(C)C)C(=O)O1 (configuration not stated)
13 | 0.0154 µM | 0.003 µM | 5.1 | 0.00278 µM | 0.00121 µM | 2.3 | 5.06 | – | CC(C)C/C=C1\CC(CO)(COC(=O)CC(CC(C)C)CC(C)C)OC1=O (configuration not stated)
14 | 0.0448 µM | 0.0403 µM | 1.1 | 0.0098 µM | 0.0134 µM | 0.7 | 7.82 | – | CCCCCCC#CC#CCCCCCCCC(=O)OCC1(CO)C/C(=C/CC(C)C)C(=O)O1 (configuration not stated)
15 | 0.06 µM | 0.0198 µM | 3 | 0.0102 µM | 0.0055 µM | 1.9 | – | 9.19 | CCCCCC1CC1CC1CC1CCCCCCCC(=O)OCC1(CO)C/C(=C\CC(C)C)C(=O)O1 (configuration not stated)
16 | 0.0247 µM | 0.0131 µM | 1.9 | 0.00433 µM | 0.00214 µM | 2 | 8.29 | – | CCCCCC=CCC=CCCCCCCCC(=O)OCC1(CO)C/C(=C\CC(C)C)C(=O)O1 (configuration not stated)
17 | 0.0438 µM | 0.0091 µM | 4.8 | 0.0087 µM | 0.00479 µM | 1.8 | 8.01 | – | CCCCCCCCC#CCCCCCCCC(=O)OCC1(CO)C/C(=C\CC(C)C)C(=O)O1 (configuration not stated)
18 | 0.106 µM | 0.034 µM | 3.1 | 0.0439 µM | 0.0193 µM | 2.3 | 8.72 | – | CCCCCCCCCCCCCCCCCC(=O)OCC1(CO)C/C(=C/CC(C)C)C(=O)O1 (configuration not stated)

Row | SMILES | Ki [1] | Ki [2] | Ratio Ki (Homo sapiens [3]) | Ki [4] | Ki [5] | Ratio Ki (Homo sapiens [6]) | logP ([7]; read-out: logP) | logP [7]
19 | CC(C)CC(C/C=C1\CC(CO)(COC(=O)C(C)(C)C)OC1=O)CC(C)C (configuration not stated) | 0.046 µM | 0.00143 µM | 32.2 | 0.0083 µM | 0.00103 µM | 8.1 | – | –
